Assay results taken from publication PMC5723703 (Pharmacology Research & Perspectives, 2017).
“And” between values parts separate entries of the source, which are not always exact repeats. Equal values may be shown once. Read-outs that look alike come from different tables or passages of the source.

Columns and labels:
human S1P3 receptor = human S1P3 receptor (Homo sapiens, UniProt Q99500); assay type: biochemical
human S1P4 receptor = biological target: T1, human S1P4 receptor (Homo sapiens, UniProt O95977); assay type: biochemical
T1 sequence (O95977 1-384): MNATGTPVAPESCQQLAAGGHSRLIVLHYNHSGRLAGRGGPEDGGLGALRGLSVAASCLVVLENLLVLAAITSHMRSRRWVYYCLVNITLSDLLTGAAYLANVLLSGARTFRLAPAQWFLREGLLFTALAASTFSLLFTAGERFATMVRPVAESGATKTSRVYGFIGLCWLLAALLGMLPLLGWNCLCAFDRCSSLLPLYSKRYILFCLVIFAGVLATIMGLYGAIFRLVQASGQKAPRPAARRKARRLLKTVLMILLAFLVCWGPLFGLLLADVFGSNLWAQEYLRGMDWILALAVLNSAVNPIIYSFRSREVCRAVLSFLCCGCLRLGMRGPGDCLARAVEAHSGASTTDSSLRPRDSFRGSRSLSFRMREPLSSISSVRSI
Procedure, shortened: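 Membranes from CHO cells expressing recombinant human S1P4 were used for (35S)-GTPγS binding as a measure of G protein activation. EC50 was fitted with the compound's own maximal response as the top and the no-effect level of the lowest concentration as the bottom.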

S1P1 receptor [1] = biological target: T2, S1P1 receptor (Homo sapiens, UniProt P21453); assay: Ca2+ mobilization assay; assay type: cell-based
rat trachea = assay: Isometric force development, isolated rat tracheal rings
S1P1 receptor [2] = biological target: T2, S1P1 receptor; assay type: biochemical
S1P2 receptor [3] = biological target: T3, S1P2 receptor (Homo sapiens, UniProt O95136); assay type: biochemical
human S1P5 receptor = human S1P5 receptor (Homo sapiens, UniProt Q9H228); assay type: biochemical
S1P1 receptor [4] = biological target: T2, S1P1 receptor; assay type: biochemical; remark: listed apart in the source
S1P1 receptor [5] = biological target: T2, S1P1 receptor; assay: Ca2+ signaling in CHO cells expressing recombinant human S1P1 receptor; assay type: cell-based
rat mesenteric arteries = assay: Isometric force development, isolated rat mesenteric arteries
Procedure, shortened: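 After CO₂ euthanasia, two mesenteric artery rings (1.5 mm, 2nd and 3rd branch) were mounted on 20 μm wires in a wire myograph with modified Krebs-Henseleit buffer. Viability was checked with KCl 60 mmol/L. Endothelium was confirmed by acetylcholine (10^-5 mol/L) relaxation of rings precontracted with U46619 (10^-6 mol/L).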

[6] = system: spontaneous hypertensive rats; assay: Blood pressure and heart rate by telemetry in conscious SHR; assay type: in vivo, rat
human bronchi = assay: Isometric force development, isolated human bronchial rings
Wistar rats [7] = assay: In vivo lung function; parameters: species or system rat; settings: n = 10
Procedure, shortened: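 Male Wistar rats (200-250 g), acclimatised at least 7 days, were unrestrained, conscious and breathing spontaneously in whole-body plethysmograph chambers (calibrated with a 5 mL air injection), one rat per chamber. Baseline was recorded for 120 min. Single oral dosing used 0.25% methylcellulose/0.05% Tween 80 vehicle, followed by recording for 6 h.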

Wistar rats [8] = assay: Blood lymphocyte count in rats after oral administration; assay type: in vivo, rat
[9] = Compound concentrations in rat plasma; assay type: in vivo; settings: for plasma concentration at time of maximal lymphocyte count reduction (6 hours): rats
C57BL/6 mice [10] = assay: Lymphocyte count and plasma concentration in mice; assay type: in vivo, mouse; settings: three repeated doses of 6 mg·kg^‐1·day^‐1, day 0 vs day 2 (data not shown)
C57BL/6 mice [11] = assay: Mouse MOG33-55 EAE model with spinal cord histopathology; assay type: in vivo
Procedure, shortened: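 EAE was induced in 6-week-old female C57BL/6JOlaHsd mice with 150 μg MOG33-55 in CFA, s.c. into both flanks under isoflurane, plus a pertussis toxin boost. Dosing was 6 mg·kg^‐1·day^‐1 or vehicle (0.25% methylcellulose, 0.05% Tween 80) from day 0 or day 14, with daily scoring 0–5. Spinal cords were taken after saline perfusion, formalin-fixed, and 4 μm sections stained with HE and cresyl violet/Luxol fast blue; naïve mice served as controls.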

S1P2 receptor [12] = biological target: T3, S1P2 receptor; assay: Impedance-based analysis of S1P2 receptor signaling in CHO-hS1P2 cells; assay type: cell-based; settings: 0.05-5000 nM
[13] = EC50 hS1P4, (35S)-GTPγS, CHO membranes, geometric mean, n = 2‐4
[14] = percentage of maximal response induced by 1 or 10 μmol·L^‐1 S1P

human S1P5 receptor, sequence (Q9H228 whole entry): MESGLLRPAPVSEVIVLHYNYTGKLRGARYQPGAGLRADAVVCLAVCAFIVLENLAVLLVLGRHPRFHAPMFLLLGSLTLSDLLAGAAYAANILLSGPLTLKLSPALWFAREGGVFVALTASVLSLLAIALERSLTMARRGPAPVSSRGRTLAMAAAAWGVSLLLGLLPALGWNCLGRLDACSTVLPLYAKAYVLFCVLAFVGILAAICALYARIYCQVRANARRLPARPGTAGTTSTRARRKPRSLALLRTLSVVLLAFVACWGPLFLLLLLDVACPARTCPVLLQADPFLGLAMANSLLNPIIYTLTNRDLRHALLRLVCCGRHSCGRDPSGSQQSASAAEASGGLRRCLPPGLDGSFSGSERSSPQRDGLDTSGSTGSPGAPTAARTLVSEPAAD
human S1P3 receptor, sequence (Q99500 whole entry): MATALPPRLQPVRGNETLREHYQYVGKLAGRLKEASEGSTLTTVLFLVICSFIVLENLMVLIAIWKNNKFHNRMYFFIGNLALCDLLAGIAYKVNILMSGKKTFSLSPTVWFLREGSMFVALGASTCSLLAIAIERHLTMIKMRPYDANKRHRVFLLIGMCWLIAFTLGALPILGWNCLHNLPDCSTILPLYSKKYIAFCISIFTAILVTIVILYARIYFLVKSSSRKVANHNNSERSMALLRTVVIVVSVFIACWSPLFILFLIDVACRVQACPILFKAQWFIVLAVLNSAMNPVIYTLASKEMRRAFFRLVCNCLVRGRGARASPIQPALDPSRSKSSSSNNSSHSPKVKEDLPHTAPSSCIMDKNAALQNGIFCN
T2 sequence (P21453 whole entry): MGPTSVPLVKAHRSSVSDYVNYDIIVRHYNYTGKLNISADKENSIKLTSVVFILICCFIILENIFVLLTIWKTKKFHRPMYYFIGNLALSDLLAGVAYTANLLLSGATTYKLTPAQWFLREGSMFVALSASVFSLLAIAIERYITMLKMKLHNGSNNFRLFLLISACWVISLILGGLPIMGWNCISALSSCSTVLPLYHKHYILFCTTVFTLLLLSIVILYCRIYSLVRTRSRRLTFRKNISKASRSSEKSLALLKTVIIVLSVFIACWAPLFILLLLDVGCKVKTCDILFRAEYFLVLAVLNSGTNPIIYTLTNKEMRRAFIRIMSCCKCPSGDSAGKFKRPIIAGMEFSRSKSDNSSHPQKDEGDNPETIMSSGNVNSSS
T3 sequence (O95136 whole entry): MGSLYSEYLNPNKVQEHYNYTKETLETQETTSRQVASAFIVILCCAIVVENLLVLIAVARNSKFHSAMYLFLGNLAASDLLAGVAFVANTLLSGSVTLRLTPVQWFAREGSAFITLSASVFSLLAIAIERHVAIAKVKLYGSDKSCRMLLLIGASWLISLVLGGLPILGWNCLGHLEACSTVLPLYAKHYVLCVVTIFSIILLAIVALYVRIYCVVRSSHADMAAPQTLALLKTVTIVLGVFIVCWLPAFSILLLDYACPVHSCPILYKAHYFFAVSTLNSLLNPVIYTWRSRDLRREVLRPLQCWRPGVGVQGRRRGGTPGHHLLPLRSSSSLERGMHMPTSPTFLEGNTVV

CCCCCCCCCCCCC/C=C/[C@@H](O)[C@@H](N)COP(=O)(O)O [S1P, Sphingosine‐1‐phosphate, reference compound]
EC50 (human S1P3 receptor): 0.1 nM | EC50 (human S1P4 receptor; [13]): 60 nM | EC50 (S1P1 receptor [1]): 34 nM | constriction of lower rat trachea (rat trachea; 1 μmol·L^‐1, in presence of Ca^2+ (2.5 mmol·L^‐1), n = 3): induced lower rat trachea constriction

CCc1cc(-c2noc(-c3cc(OC)nc(C4CCCC4)c3)n2)cc(C)c1OC[C@@H](O)CO [Cenerimod, (S)‐3‐(4‐(5‐(2‐cyclopentyl‐6‐methoxypyridin‐4‐yl)‐1,2,4‐oxadiazol‐3‐yl)‐2‐ethyl‐6‐methylphenoxy)propane‐1,2‐diol]
fold higher potency on the S1P1 receptor compared to the natural ligand S1P (S1P1 receptor [2]; (35S)-GTPγS EC50 ratio): 16 fold | Emax (S1P1 receptor [2]; read-out: E max (%) hS1P1): 126% | EC50 (S1P2 receptor [3]): > 10000 nM | agonist activity on the S1P2 receptor (S1P2 receptor [3]; up to the highest tested concentration (10 μmol·L^‐1)): no detectable agonist activity | EC50 (human S1P3 receptor): 228 nM | fold less active at the S1P3 receptor than S1P (human S1P3 receptor; (35S)-GTPγS EC50 ratio): at least 2000 fold | fold less active at the S1P3 receptor than pFTY720 (human S1P3 receptor; (35S)-GTPγS EC50 ratio): 400 fold | Emax (human S1P3 receptor; read-out: E max (%) hS1P3): 81% | EC50 (human S1P4 receptor; EC50 S1P4 receptor, (35S)-GTPγS, human recombinant receptor): 2100 nM | EC50 (human S1P4 receptor; [13]): 2130 nM | Emax (human S1P4 receptor; read-out: E max (%) hS1P4): 123% | EC50 (human S1P5 receptor): 36 nM | fold less potent on the S1P5 receptor than pFTY720 (human S1P5 receptor; (35S)-GTPγS EC50 ratio): 70 fold | fold more potent on the S1P5 receptor than the natural ligand S1P (human S1P5 receptor; (35S)-GTPγS EC50 ratio): twofold | Emax (human S1P5 receptor; read-out: E max (%) hS1P5): 65% | EC50 (S1P1 receptor [4]): 2 nM | EC50 (S1P1 receptor [1]): 1040 nM | fold less potent in Ca^2+ signaling than in (35S)‐GTPγS assays (S1P1 receptor [1]; HUVEC): approximately 500 fold | EC50 (S1P1 receptor [5]): 124 nM | contraction of rat mesenteric arteries (rat mesenteric arteries; 10 μmol·L^‐1, n = 4): did not contract | effect on heart rate (HR) ([6]; 30 mg·kg^‐1 single oral dose): no effect | decrease of mean arterial blood pressure (MAP) ([6]; 30 mg·kg^‐1 single oral dose, 48 hours observation period): 9 ± 3 mmHg | contraction of upper and lower rat trachea (rat trachea; highest tested concentration 10 μmol·L^‐1, n = 4): complete lack of response | contraction of human bronchi (human bronchi; 10 μmol·L^‐1): no contraction | Penh (index of bronchoconstriction) vs vehicle (Wistar rats [7]; 100 mg·kg^‐1 p.o., 4 hours evaluation period): did not increase | single oral dose at which plateau of lymphocyte reduction is reached (Wistar rats [8]): 1 mg·kg^‐1 | time until lymphocyte count returned to predose levels (Wistar rats [8]; 1 mg·kg^‐1 single oral dose): ≤ 48 h | decrease of blood lymphocyte count (Wistar rats [8]; 1 mg·kg^‐1 single oral dose, P < .001): 63 ± 4% | blood lymphocyte count after dosing (Wistar rats [8]; 1 mg·kg^‐1 single oral dose, from 7900 ± 690 before dosing): 2900 ± 370 lymphocytes/μL | time until lymphocyte count returned to physiological levels after the last dose (Wistar rats [8]; 1 mg·kg^‐1·day^‐1 oral for 7 days (data not shown)): ≤ 2 days | reduction of blood lymphocyte count at 48 hours (Wistar rats [8]; 3 mg·kg^‐1 single oral dose): more than 40% | time until lymphocyte count returned to physiological levels after the last dose (Wistar rats [8]; 3 mg·kg^‐1·day^‐1 oral for 7 days (data not shown)): ≤ 4 days | reduction of peripheral blood lymphocyte count after 48 hours (Wistar rats [8]; 10 mg·kg^‐1 single oral dose): 65 ± 3% | plasma concentration ([9]; 4 hours after oral administration of 100 mg·kg^‐1, Wistar rats (Penh study)): 4.4 ± 0.6 μg·mL^‐1 | Tmax ([9]; Wistar, rat, plasma, po): 3 h | plasma concentration at time of maximal lymphocyte count reduction (6 hours) ([9]; 1 mg·kg^‐1 single oral dose): 41 ± 2 ng·mL^‐1 | plasma concentration at time of maximal lymphocyte count reduction (6 hours) ([9]; 10 mg·kg^‐1 single oral dose): 869 ± 73 ng·mL^‐1 | compound accumulation (C57BL/6 mice [10]): absence of compound accumulation | mice completely protected from disease development (C57BL/6 mice [11]; 6 mg·kg^‐1·day^‐1 from day 0 (preventive), n = 8): Five out of eight | clinical score reached (maximum reduction), all treated mice (C57BL/6 mice [11]; 6 mg·kg^‐1·day^‐1 from day 14 (therapeutic), n = 8): 0.5 | incidence and severity of spinal cord demyelination (C57BL/6 mice [11]; preventive or therapeutic regimen, 6 mg·kg^‐1·day^‐1): equally reduced | maximal clinical score of the individual mice that developed disease (C57BL/6 mice [11]; preventive treatment 6 mg·kg^‐1·day^‐1, three of eight mice): 2.5 and 3.0 and 0.5 | time to reach clinical score of 0.5 after treatment initiation, two mice (C57BL/6 mice [11]; therapeutic treatment): ≤ 11 days | S1P2 receptor agonist activity in more sensitive (cellular) assays (S1P2 receptor [12]): no S1P2 receptor agonist activity

CCCCCCCCc1ccc(CCC(N)(CO)COP(=O)(O)O)cc1 (stereo not drawn) [pFTY720, reference compound]
E max (%) hS1P2 (S1P2 receptor [3]; [14]): 11% | E max (%) hS1P4 (human S1P4 receptor; [14]): 109% | EC50 (human S1P4 receptor; read-out: EC50 hS1P4, (35S)-GTPγS, CHO membranes, geometric mean, n = 2‐4): 64 nM | E max (%) hS1P5 (human S1P5 receptor; [14]): 43% | contraction of rat mesenteric arteries (rat mesenteric arteries; 1, 10 or 100 nmol·L^‐1, n = 4): concentration‐dependent contraction | contraction of upper and lower rat trachea (rat trachea; 10, 100 or 1000 nmol·L^‐1, n = 4): concentration‐dependent contractile response | E max contraction of human bronchi (human bronchi; % of reference contraction to KCl (50 mmol·L^‐1), mean ± SEM, n = 4): 86.5 ± 20.2% | pEC50 contraction of human bronchi (human bronchi; mean ± SEM, n = 4): 6.4 ± 0.5

CCCCCCCOc1ccc(CCC(N)(CO)COP(=O)(O)O)cc1C(F)(F)F (stereo not drawn) [p-amiselimod (pMT-1303)]
rat trachea constriction (rat trachea; lower rat trachea, 1 μmol·L^‐1 and 10 μmol·L^‐1): induced effective rat trachea constriction

CCCCCCCCc1ccc(CCC(N)(CO)CO)cc1 [FTY720, reference compound]
decrease of heart rate (HR) ([6]; 3 mg·kg^‐1 single oral dose): 26 ± 8 bpm | increase of mean arterial blood pressure (MAP) ([6]; 3 mg·kg^‐1 single oral dose, 48 hours observation period): 12 ± 2 mmHg | Penh (index of bronchoconstriction) vs vehicle (Wistar rats [7]; 3 or 10 mg·kg^‐1 p.o. single dose): significant dose‐dependent increases
